# High-throughput results from PubChem BioAssay.
# The list is not random: actives were taken first. Their share in the collection is about 1.3%.
# CHT PAM = CHT positive allosteric modulators, primary screen, cell-based, membrane potential dye, choline EC20 | CHT-expressing cells; stronger effect = higher value; LV-AA mutant CHT in HEK293 cells | B-score at 10 µM | 310,000 compounds, 0.49% hits | AID 488977, 2010;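 active means initial fluorescence not abnormally high and integrated response B-score, plate-corrected, over 3 SD above library mean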
# Target sequence (Q9GZV3 whole entry, looked up): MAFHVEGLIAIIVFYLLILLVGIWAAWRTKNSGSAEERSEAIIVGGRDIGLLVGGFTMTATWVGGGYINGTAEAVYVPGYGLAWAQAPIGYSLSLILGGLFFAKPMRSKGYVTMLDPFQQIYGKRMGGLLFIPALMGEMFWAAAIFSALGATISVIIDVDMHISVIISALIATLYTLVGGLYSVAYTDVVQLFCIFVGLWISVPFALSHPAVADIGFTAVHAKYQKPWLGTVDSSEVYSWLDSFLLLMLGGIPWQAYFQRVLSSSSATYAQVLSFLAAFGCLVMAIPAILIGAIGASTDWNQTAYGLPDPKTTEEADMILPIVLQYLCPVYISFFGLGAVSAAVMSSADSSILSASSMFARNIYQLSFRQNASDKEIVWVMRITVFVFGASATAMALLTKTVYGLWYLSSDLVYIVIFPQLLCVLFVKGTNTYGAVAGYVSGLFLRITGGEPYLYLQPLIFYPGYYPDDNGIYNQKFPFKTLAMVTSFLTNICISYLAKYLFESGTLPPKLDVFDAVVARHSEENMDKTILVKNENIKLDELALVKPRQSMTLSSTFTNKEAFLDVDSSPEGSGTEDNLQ
# proCasp3 act = activators of human procaspase-3 D3A mutant, primary screen, biochemical, absorbance, PC-3 D3A mutant, single concentration; activation, % at 8.5 µM; Caspase-3 (Homo sapiens), P42574; 330,000 compounds, 0.11% hits; recombinant procaspase-3 D3A, Ac-DEVD-pNA absorbance 405 nm;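 active means activation above the mean of all tested compounds plus 3 SD, cut at about 21% in these data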;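 further: 0% = DMSO alone and 100% = DMSO wells spiked with extra 5 µM PC-3 D3A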
#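 material = Procaspase-3 D3A mutant | probe or stimulus = Ac-DEVD-pNA | compound = single dose, 8.5 µM nominal compound, 0.8% DMSO | timing = 1 h preincubation, 2 h reaction | measured by = 405 nm absorbance of p-nitroaniline, reads at 0 and 120 min | benchmarks = DMSO-only low control, 5 µM PC-3 D3A high control | repeats = singlicate, each compound tested once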
# procasp7 counter = procaspase-7 activators, primary screen, counter-screen for procaspase-3 activator project, biochemical, absorbance, HTS, human; Caspase-7 (Homo sapiens), P55210; recombinant procaspase-7, Ac-DEVD-pNA absorbance 405 nm; D23A/D198A/D206A triple mutant, cannot self-cleave; scale: DMSO 0, 5 µM enzyme 100; 330,000 compounds, 0.093% hits; activation, % at 8.5 µM;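 active means percent activation above the screen-wide mean plus 3 SD, cut at about 25% in these data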
#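 System: Procaspase-7 triple mutant (PC-7 D3A); measure: % activation from two-timepoint absorbance difference, scaled to controls; times: 1 h compound preincubation, 2 h substrate cleavage, 25 °C; also added: Ac-DEVD-pNA substrate, 400 µM as added; measured by: Epi-absorbance of released pNA at 405 nm, two timepoints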
# CHT inh = inhibitors of human choline transporter CHT; 310,000 compounds, 0.86% hits; B-score at 10 µM; High affinity choline transporter 1 (Homo sapiens), Q9GZV3; CHT-expressing cells, membrane potential dye, choline response; stronger effect = lower value;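 active means B-score over 3 SD under the library average, and starting fluorescence ratio not unusually high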;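 further: choline stimulus applied at its EC90 after an EC20 pre-addition; B-score computed on integrated fluorescence ratio after choline addition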
# CHT block conf = CHT inhibitors, confirmation, cell-based, membrane potential dye, duplicate; shares compounds with CHT inh; CHT-expressing cells, choline membrane potential dye; LV-to-AA substituted CHT, HEK293 cells; CHT activity remaining % of control (stronger effect = lower value), % at 10 µM; 2,400 compounds, 70% hits; AID 493221, 2011;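 active means choline transporter activity left, mean of duplicates at 10 µM, below buffer-only control mean minus 3 SD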;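 further: depolarization triggered by choline at its EC90 following an EC20 pre-addition; 0% = hemicholinium-3 full block and 100% = buffer-only control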
# HEK293 MPD ctr = membrane potential effects in parental HEK293, counter-screen for CHT inhibitor project, cell-based, membrane potential dye; 2,400 compounds, 4% hits; choline response; active = decrease or increase beyond buffer ±3SD; AID 493222, 2011; shares compounds with CHT inh; membrane potential ratio readout (active if shifted either direction beyond buffer ±3SD; no single direction) at 10 µM;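 further: parental cells lack the transporter so any hit is non-specific; ratio is peak minus trough fluorescence over baseline after EC90 choline challenge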
# The depositor's hits bear a star; i = inactive; nt = not tested or not shown.
SMILES,CHT PAM,proCasp3 act,procasp7 counter,CHT inh,CHT block conf,HEK293 MPD ctr
CCC1COCCS(=O)(=O)N1Cc1ccccc1 (stereo not given),i,-6,-7,i,nt,nt
COc1ccc(-n2cnnc2SCC(=O)Nc2cccc(S(=O)(=O)N3CCCCC3)c2)cc1,i,3,-11,i,nt,nt
Cc1onc(-c2ccccc2)c1C(=O)NC(=S)NNC(=O)c1ccco1,i,-13,-17,-7.2*,59%*,i
O=C(Nc1ccc(S(=O)(=O)NCC2CCCO2)cc1)c1ccc(Cl)cc1[N+](=O)[O-] (stereo not given),i,0,-4,-16*,0.4%*,i
CN(Cc1ccccc1)C(=O)COC(=O)COc1ccc(C#N)cc1,i,7,9,-5.3*,65%*,i
O=C(Nc1ccc(Cl)cn1)C1CCCN(c2ncnc3c2nc2n3CCCCC2)C1 (stereo not given),i,5,16,-6*,32%*,i
Cc1ccc(NC(=O)C/C(N)=N/OC(=O)Nc2cccc(Cl)c2)cc1,nt,9,16,nt,nt,nt
COc1ccc(Nc2nc(C)c(-c3ccccc3)s2)cc1,i,-4,-11,-8.5*,i,i
CC(=O)c1ccc(S(=O)(=O)NC2CC(=O)N(c3ccc(C)c(C)c3)C2)cc1 (stereo not given),i,-13,2,i,nt,nt
CSCCC(NC(=O)c1ccccc1)C(=O)Nc1ccc(C)cc1 (stereo not given),i,4,-1,-7.5*,70%*,i
O=C(NNC(=S)Nc1ccc(Br)cc1)c1ccccc1Br,i,nt,nt,-5.6*,58%*,i
CCCOc1ccc(C(=O)NNC(=S)NC(=O)c2ccccc2)cc1,i,-8,-17,-6.6*,55%*,i
CCc1c(C)nc2ncnn2c1N1CCN(S(=O)(=O)c2ccc(OC)cc2)CC1,i,14,5,-6.3*,50%*,i
Cc1ccccc1NC(=O)c1ccc(C)c(S(=O)(=O)NCc2cccnc2)c1,i,5,3,-7.2*,27%*,i
CN(C(=O)COC(=O)c1cnc(Cl)c(Cl)c1)C1CCCCC1,nt,4,3,nt,nt,nt
O=C(NCC(c1ccco1)N1CCc2ccccc21)c1ccc([N+](=O)[O-])cc1 (stereo not given),i,-13,4,i,nt,nt
O=c1ccc(S(=O)(=O)N2CCCC2)cn1Cc1ccc(Cl)cc1Cl,nt,11,10,nt,nt,nt
CCOC(=O)C1CCCN(C(=O)c2csc(-c3ccc4c(c3)CCO4)n2)C1 (stereo not given),i,13,2,-7.2*,57%*,i
COC(=O)C1(CC2CC(c3cccc(Br)c3)=NO2)CCN(C(=O)OC(C)(C)C)CC1 (stereo not given),i,11,-9,-5*,i,i
CCC1=NN2C(=N)/C(=C\c3ccc(SCc4ccco4)o3)C(=O)N=C2S1,i,-5,-9,-5.3*,i,i
CN(Cc1ccccc1)C(=O)COC(=O)COc1ccc(Cl)cc1,nt,9,3,nt,nt,nt
COc1cc(/C=C2\S/C(=N/S(=O)(=O)Cc3ccccc3)NC2=O)c([N+](=O)[O-])cc1OC,i,2,2,-5*,49%*,i
COc1ccccc1C(=O)Nc1ccc(C(=O)c2ccccc2)cc1,i,-3,3,-6.5*,i,i
COc1cc(/C=C2/S/C(=N/S(=O)(=O)Cc3ccccc3)NC2=O)c([N+](=O)[O-])cc1OC,i,2,-17,-6.3*,37%*,i
CC(=O)OC1CC2(C)C(=O)CCC2C2CCc3cc(O)ccc3C12 (stereo not given),i,0,16,-8.1*,28%*,i
SMILES,CHT PAM,proCasp3 act,procasp7 counter,CHT inh,CHT block conf,HEK293 MPD ctr
Cc1ccc(C(=O)CCC(=O)NC2CCCC(C)C2C)cc1 (stereo not given),i,11,-7,-5.2*,58%*,i
COc1ccc(Nc2nc(N3CCN(C)CC3)nc3ccccc23)c(OC)c1,i,1,3,i,nt,nt
CCN(c1ccccc1)S(=O)(=O)c1cc2c(cc1C)NC(=O)CO2,i,10,4,i,nt,nt
CCOCCCNC(=O)/C(C#N)=C/c1ccc([N+](=O)[O-])o1,i,-24,-22,-7*,58%*,i
O=C(CCN1CCOCC1)c1ccc2c(c1)OCCO2,i,-33,-27,-5.2*,i,i
CN1CCC(NC(=O)NC2CCCCC2)CC1,i,5,14,i,nt,nt
CC1=C(C(=O)Nc2cccc(C(=O)NC3CCCC(C)C3C)c2)SCCO1 (stereo not given),i,-1,3,-5.6*,57%*,i
COc1ccc(C(=O)COC(=O)c2ccccc2O)c(OC)c1,nt,11,-5,nt,nt,nt
CC(C)c1ccc2c(c1)C1(NN=C(c3ccccc3)S1)C(=O)N2 (stereo not given),i,-21,-18,-6.6*,56%*,i
CCCc1ccc(S(=O)(=O)N2CCN(Cc3ccco3)CC2)cc1,i,6,4,i,nt,nt
C[C@H]1CN([C@@H](C)CO)C(=O)c2cccc(NC(=O)c3cnccn3)c2O[C@@H]1CN(C)S(=O)(=O)c1ccc(F)cc1,nt,-2,6,nt,nt,nt
Cc1ccc(-c2nc3cnccn3c2Nc2ccc3c(c2)OCO3)cc1,i,-5,-7,i,nt,nt
O=C(Nc1nccs1)C1CCN(S(=O)(=O)c2ccc(F)cc2)CC1,i,1,13,i,nt,nt
CC(C)[C@H](NC(=O)OCc1ccccc1)C(=O)OCC(=O)Nc1ccc(N2CCOCC2)cc1,i,1,-9,i,nt,nt
NS(=O)(=O)c1ccc(CCNc2nc(CN3CCOCC3)nc3sc4c(c23)CCC4)cc1,i,-12,-7,i,nt,nt
CCCCn1c(N)c(N(CC(C)C)C(=O)CSc2nnc(-c3ccc(Cl)cc3)o2)c(=O)[nH]c1=O,i,-12,-4,i,nt,nt
Cc1ccc(Cl)c2c1=NC(=O)C=2c1[nH]c(=S)[nH]c1O,i,-10,-16,-5.8*,i,i
